The source of these data is ChEMBL document CHEMBL3244363, “Studies on biologically active halogenated compounds. 1. Synthesis and central nervous system depressant activity of 2-(fluoromethyl)-3-aryl-4(3H)-quinazolinone derivatives” (J Med Chem, 1979).

Activity calls are given as the source filed them. The rule behind the calls is not given here. A value given as a limit tells only on which side of the number the result lay.

The subject of series [1] is Mus musculus. Put plainly: Induction of CNS depressant activity in ip dosed ddk mouse assessed as loss of righting reflex activity over 20 secs. The format is functional. Conditions: Central nervous system. A digest of the protocol:
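Groups of six mice received compound ip as a suspension in CMC solution. Each mouse was laid on its back at 15, 30, 60, 90 and 120 min. The reflex was scored as lost if the animal stayed supine over 20 s. ED50 was estimated from the number of mice losing the reflex.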

Series [2] deals with Mus musculus. Put plainly: Induction of CNS depressant activity in ip dosed ddk mouse after 30 mins by rotating rod test. The format is functional. As to conditions: Central nervous system, 0.5 h. A digest of the protocol:
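Compound was given ip to groups of six mice as a suspension in CMC solution. At 30 min each mouse was set on a rotating rod (3.5 cm diameter, 14 rpm) for 1 min. ED50 was estimated from the number of mice falling off the rod twice during the test.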

Series [3] deals with Mus musculus. The series can be described thus: Induction of CNS depressant activity in ip dosed ddk mouse assessed as protection against maximal electroshock-induced tonic hind limb extensor seizures administered 30 mins prior to electroshock challenge. The format is functional. As to conditions: Central nervous system. An outline of the steps: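 Six mice per group were dosed ip with compound suspended in CMC solution. After 30 min, a 25 mA alternating current was delivered through corneal electrodes for 0.15 s. ED50 was estimated from the number of mice protected against the tonic hind limb extensor component.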
On the technique in general: In the maximal electroshock model the usual endpoint is tonic extension of the hind limbs.

The subject of series [4] is Mus musculus. Put plainly: Induction of CNS depressant activity in ip dosed ddk mouse assessed as protection against pentylenetetrazole-induced tonic extensive convulsions administered 30 mins prior to pentylenetetrazole challenge. Type of series: functional. As to conditions: Central nervous system. An outline of the steps:
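In groups of six mice, compound was injected ip as a suspension in CMC solution. Pentylenetetrazole 125 mg/kg was given sc 30 min later. ED50 was estimated from the number of mice protected against death from tonic extensive convulsions within 1 h of the convulsant.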

Series [5] can be described thus: Acute toxicity in ip dosed ddk mouse assessed as lethality after 72 hrs. The format is organism-based. Conditions: in vivo.
Series [6] has as its system Mus musculus. Put plainly: Induction of CNS depressant activity in ip dosed ddk mouse assessed as excitation incidence during loss of righting reflex activity over 20 secs. Type of series: functional, organism-based. As to conditions: Central nervous system.

In general, ED50 refers to the midpoint of the dose-response relation. In the case of `Cc1ccccc1-n1c(C)nc2ccc(N)cc2c1=O`, the ED50 in the series with Mus musculus [1] worked out at 28.1 mg/kg; in the series with Mus musculus [2] it was 27.9 mg/kg; in the series with Mus musculus [3], 25.4 mg/kg; in the series on Mus musculus [4], 8.1 mg/kg.
With `Cc1ccccc1-n1c(CF)nc2ccc([N+](=O)[O-])cc2c1=O`, in series [5], the MTD at 72 h is at least 300 mg/kg. For the same molecule, the ED50 with Mus musculus [1], in the series with Mus musculus [2], in the series with Mus musculus [3] and in the series with Mus musculus [4] was above 150 mg/kg throughout.
What is called LD50 is the dose expected to kill half of the subjects tested. Take `Cc1ccccc1-n1c(CF)nc2ccccc2c1=O`: the LD50 at 72 h in series [5] came to 710 mg/kg. Besides, the median effective dose (ED50) was 19.9 mg/kg with Mus musculus [1], 35.1 mg/kg in the series on Mus musculus [2], 25.2 mg/kg in the series with Mus musculus [3] and 26.6 mg/kg in the series on Mus musculus [4].
With `Cc1ccccc1-n1c(CF)nc2cccc(Cl)c2c1=O`, the MTD at 72 h in series [5] was at least 300 mg/kg. Further, the 50% effective dose (ED50) is 95.7 mg/kg in the series with Mus musculus [1], 37.6 mg/kg with Mus musculus [2], 40.3 mg/kg with Mus musculus [3] and 34.9 mg/kg with Mus musculus [4].
On the same counts, the results for `Cc1ccccc1-n1c(CF)nc2ccc(Cl)cc2c1=O` are at least 300 mg/kg, above 150 mg/kg, above 150 mg/kg, above 150 mg/kg and above 150 mg/kg.
For the molecule `Cc1cc(Cl)ccc1-n1c(CF)nc2ccccc2c1=O`, in series [5], the LD50 at 72 h came out at 432 mg/kg. Also, the median effective dose (ED50) stood at 18.7 mg/kg with Mus musculus [1], 14.1 mg/kg with Mus musculus [3] and 16.3 mg/kg with Mus musculus [4]. The result with Mus musculus [6] was Active.
Regarding `Cc1ccccc1-n1c(CF)nc2ccc(N)cc2c1=O` [AFLOQUALONE], the LD50 at 72 h in series [5] was 315 mg/kg. The 50% effective dose (ED50) stood at 35.1 mg/kg with Mus musculus [1], 15.6 mg/kg in the series on Mus musculus [2], 13.3 mg/kg with Mus musculus [3] and 5.4 mg/kg in the series with Mus musculus [4].
On the same counts, the results for `Cc1c(Cl)cccc1-n1c(CF)nc2ccccc2c1=O` are 1560 mg/kg, 18.4 mg/kg, 15 mg/kg, 15 mg/kg and 16.1 mg/kg.
On the same counts, the results for `Cc1ccccc1-n1c(C)nc2ccccc2c1=O` [METHAQUALONE] are 542 mg/kg, 31.6 mg/kg, 33.7 mg/kg, 35.2 mg/kg and 36.7 mg/kg.
As for `O=c1c2ccccc2nc(CF)n1-c1ccc(Cl)cc1Cl`, the MTD at 72 h in series [5] was found to be 100 mg/kg. Besides, the ED50 worked out at 18.7 mg/kg in the series with Mus musculus [1], 8.1 mg/kg in the series with Mus musculus [3] and 16.3 mg/kg with Mus musculus [4]. For the same molecule, the result in the series on Mus musculus [6] was Active.
On to `Cc1cc(Cl)ccc1-n1c(CF)nc2cccc(Cl)c2c1=O`, for which, in series [5], the MTD at 72 h was at least 300 mg/kg. The ED50 is above 150 mg/kg with Mus musculus [1], above 150 mg/kg in the series with Mus musculus [2], above 150 mg/kg with Mus musculus [3] and 88.4 mg/kg with Mus musculus [4].
For `CC(=O)Nc1ccc2nc(CF)n(-c3ccccc3C)c(=O)c2c1`, the MTD at 72 h in series [5] was at least 300 mg/kg. In addition, the ED50 was above 150 mg/kg in the series with Mus musculus [1], above 150 mg/kg in the series on Mus musculus [2], above 150 mg/kg in the series on Mus musculus [3] and 75.2 mg/kg with Mus musculus [4].
As for `O=c1c2ccccc2nc(CF)n1-c1ccccc1`, the MTD at 72 h in series [5] was at least 300 mg/kg. Moreover, the median effective dose (ED50) stood at 130 mg/kg in the series with Mus musculus [1], 98 mg/kg in the series on Mus musculus [2], 116 mg/kg in the series with Mus musculus [3] and 95.3 mg/kg in the series with Mus musculus [4].
